Most compounds without a hit are left out; they make up all but 3.8% or so of the library.
OX1R antag-1: antagonists of human orexin 1 receptor | O43613 | CHO/OX1R cells, Fluo-8 calcium fluorescence, orexin A | inhibition, % at 5 µM | 0.43% of 330,000 active | AID 434989;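 active = inhibition above its plate's threshold, mean inhibition of all tested compounds on the plate plus 3 SD, cut at about 37% in these data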;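 also: 0% = orexin A challenge wells and 100% = SB-334867-A antagonist wells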
Target sequence (O43613 whole entry, looked up): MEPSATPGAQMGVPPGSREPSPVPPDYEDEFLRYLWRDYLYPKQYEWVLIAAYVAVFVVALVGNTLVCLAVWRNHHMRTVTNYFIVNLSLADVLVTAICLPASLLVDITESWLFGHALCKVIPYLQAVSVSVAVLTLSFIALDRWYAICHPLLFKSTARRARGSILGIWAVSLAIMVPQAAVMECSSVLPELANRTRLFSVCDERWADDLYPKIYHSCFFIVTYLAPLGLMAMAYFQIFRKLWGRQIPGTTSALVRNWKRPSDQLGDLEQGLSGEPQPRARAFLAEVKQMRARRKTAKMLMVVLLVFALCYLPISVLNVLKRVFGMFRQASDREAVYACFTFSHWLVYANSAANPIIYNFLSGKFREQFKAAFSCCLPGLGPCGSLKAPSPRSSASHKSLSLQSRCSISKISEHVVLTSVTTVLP
GPR7 antagonist: antagonists of human GPR7 (neuropeptides B/W receptor 1). P48145. GPR7-expressing cells, fluorescence antagonist assay. inhibition, % at 4.4 µM. 1.1% of 290,000 active. AID 1861; in the data active = inhibition above about 16%, passing the limit was not always enough;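 also: cells stimulated with the agonist NPW; 0% = agonist with vehicle and 100% = vehicle without agonist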
MPTP block: inhibitors of mitochondrial permeability transition pore; isolated mouse mitochondria, Ca2+ swelling absorbance, 30 min; inhibition, % at 10 µM; 1.4% of 360,000 active; AID 602449;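 active = inhibition of 50% or more, scaled per plate between neutral and stimulator controls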;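 also: 0% = DMSO wells given calcium and 100% = 1 mM EGTA wells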
OX1R antag-2: blocks the human orexin 1 receptor; O43613; OX1R-expressing cells, FRET antagonist read-out; inhibition, % at 6.6 µM; 1.8% of 330,000 active; in the data active = inhibition mostly above about 38%, no sharp cut-off; inactive = mostly below about 40%;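 also: 0% = agonist challenge alone and 100% = reference antagonist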
CHO parental Ca: counter-screen for OX1R antagonists: effect in parental CHO cells | parental CHO-K1, ATP-induced calcium, Fluo-8 fluorescence | inhibition, % at 5.6 µM | 0.63% of 330,000 active;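 active = inhibition above that plate's mean sample inhibition plus 3 SD, cut at about 26% in these data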;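 also: 0% = ATP-challenged DMSO wells and 100% = DMSO wells without ATP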
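Assay system: parental CHO cells; Read-out basis: percent inhibition of ATP-evoked calcium rise, normalized to controls; Benchmarks: ATP and no-ATP DMSO wells; Compound dosing: single nominal dose of 5.6 µM per compound; Signal: Fluo-8 calcium dye fluorescence; Also added: ATP as calcium-mobilizing challenge; Repeats: singlicate.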
MPTP counter: mitochondrial membrane potential, counter-screen; AID 624504; shares compounds with MPTP block; 78% of 5,000 active; isolated mitochondria, Rhodamine 123 fluorescence; inhibition, % at 10 µM; in the data active = inhibition above about 22%;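 also: 0% = DMSO vehicle and 100% = positive control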
MPTP swell DR: MPTP inhibition, dose response swelling confirmation; shares compounds with MPTP block; 58% of 780 active; isolated mitochondria swelling, absorbance; IC50, µM; in the data active = IC50 below about 20 µM
MPTP counter DR: counter-screen for mitochondrial permeability transition pore inhibitors, dose response; 49% of 780 active; IC50, µM; shares compounds with MPTP block; isolated mitochondria counterscreen, fluorescence read-out; in the data active = IC50 below about 80 µM
Active calls of the source: *; i = inactive; . = not tested or not shown.

SMILES | OX1R antag-1 | GPR7 antagonist | MPTP block | OX1R antag-2 | CHO parental Ca | MPTP counter | others
CC1CCC(C(C)C)C(OC(=O)Cn2c(-c3ccc(Cl)cc3)[n+](C)c3ccccc32)C1 (configuration not stated) | 4 | 60* | 54* | 9 | 25 | 79*
O=C(NCc1ccc(Cl)cc1Cl)Nc1ccccc1 | -23 | . | 80* | 15 | -12 | 94*
NNC(=O)/C(=C/c1cccs1)NC(=O)c1ccccc1Cl | -23 | -4 | 0 | 11 | -27 | .
Cc1ccc(S(=O)(=O)N2[C@@H](c3ccc(C(C)(C)C)cc3)C(C(=O)O)=CC[C@H]2c2ccc(C(C)C)cc2)cc1 | 7 | . | 1 | -8 | 29 | .
CN(C)CCCNC(NC(=O)c1cccs1)C(Cl)(Cl)Cl (configuration not stated) | 6 | -12 | 0 | 6 | -8 | .
Cc1ccc(S(=O)(=O)Nc2ccc3c(c2)c2c(n3S(=O)(=O)c3ccc(C)cc3)CCCC2=O)cc1 | -2 | -4 | -1 | -7 | -4 | .
O=C(Cc1ccc(NC2=NC3CS(=O)(=O)CC3S2)cc1)N1CCN(c2ccc(F)cc2)CC1 (configuration not stated) | 11 | -7 | -2 | 7 | 0 | .
CCOC(=O)c1ccc(NC(=O)Nc2ccon2)cc1 | 5 | 13 | 50* | 20 | 16 | 65*
CCOC(=O)/C(=N\Nc1ccc(C(C)=O)cc1)c1csc(Nc2ccccc2)n1 | -25 | -2 | 64* | 20 | -17 | -9 | MPTP swell DR=i;MPTP counter DR=12*
O=C(Nc1ccc(F)c(F)c1)c1cnc(-c2ccccc2)nc1-c1ccccc1 | -10 | -1 | 72* | 13 | -18 | -1 | MPTP swell DR=>100;MPTP counter DR=7*
CCOC(=O)c1c(-c2ccc(OC)cc2)nc2nonc2c1N | -1 | 6 | 1 | 27 | -7 | .
CCCCn1c(NC(=O)c2ccccc2Cl)c(C#N)c2nc3ccccc3nc21 | 16 | 9 | 96* | 59* | -4 | 70*
CCOC(=O)C1CCCN(S(=O)(=O)c2ccc(S(=O)(=O)N(CC)CC)cc2)C1 (configuration not stated) | 47* | 8 | 97* | 46 | 51* | 102*
Cc1ccc(OCCn2c(Br)nc3c2c(=O)n(C)c(=O)n3C)cc1 | -18 | -2 | 82* | 2 | -15 | 60*
COC(=O)c1ccc(C)c(NC(=O)C(CCSC)NC(=O)c2cc(OC)c(OC)c(OC)c2)c1 (configuration not stated) | -14 | -19 | 0 | 7 | -21 | .
Nc1cc(=O)nc(SCC(=O)N(C2CCCCC2)C2CCCCC2)n1-c1ccccc1 | -16 | -13 | 64* | 4 | -4 | -12 | MPTP swell DR=>100;MPTP counter DR=>80
O=C(NC(=S)Nc1nc2c(s1)CCCC2)c1ccc(C(=O)c2ccccc2)cc1 | -38 | 2 | 6 | 16 | -16 | .
COc1ccc(OCCNC(=O)C2(C)CCN2Cc2ccc3ccccc3c2)cc1 (configuration not stated) | . | . | 0 | . | . | .
O=C(NCCCN1CCOCC1)C(=O)N/N=C/c1ccccc1 | -5 | 4 | 1 | 15 | -4 | .
COCCN(C(=O)c1csnn1)C(C(=O)NC1CCCCC1)c1ccc(C)cc1 (configuration not stated) | -17 | -6 | -1 | 11 | -15 | .
Cc1cc(=O)n2[nH]c(-c3ccccc3)cc2n1 | -25 | 5 | -2 | 30 | -6 | .
COc1ccc(NC(=O)COC(=O)c2c3c(nc4ccccc24)CCCC3)cc1 | -14 | 13 | 6 | 14 | -12 | .
Cc1nc2ccc(C(=O)Nc3cccc([N+](=O)[O-])c3)cc2s1 | -22 | -3 | -1 | 24 | -11 | .
COc1cc(C(O)c2nc(-c3cc4ccccc4o3)cs2)ccc1F (configuration not stated) | . | . | 59* | . | . | 80*
Cc1cc(Cl)ccc1NC(=O)NC1CCN(S(=O)(=O)c2ccc(F)cc2)CC1 | -19 | -5 | 59* | 22 | -6 | 76*
SMILES | OX1R antag-1 | GPR7 antagonist | MPTP block | OX1R antag-2 | CHO parental Ca | MPTP counter | others
O=C(Nc1ccccc1F)C1CCN(C(=O)NCc2ccccc2)CC1 | -14 | -5 | -2 | 29 | -10 | .
O=C(CNc1cccc(S(=O)(=O)N2CCCCC2)c1)Nc1ccc(C(F)(F)F)cc1 | . | . | 81* | . | . | 76*
CC(C)NC(=O)NC(=O)COC(=O)c1ccc([N+](=O)[O-])cc1Cl | -13 | -6 | -2 | 29 | -4 | .
CCCCn1c(N)c(N(CC)C(=O)c2ccc(Cl)c(Cl)c2)c(=O)[nH]c1=O | -16 | -2 | -2 | 14 | -3 | .
CCOC(=O)c1c(NC(=O)c2c(C(=O)O)cccc2[N+](=O)[O-])sc(C)c1C | -35 | 6 | -2 | 14 | 5 | .
CC(C)(C)CC(C)(C)NC(=S)Nc1ccc(S(=O)(=O)N2CCOCC2)cc1 | -8 | -13 | 100* | 17 | 5 | 78*
Oc1c(N=Nc2ccccn2)ccc2ccccc12 | 4 | -7 | 54* | 26 | 31 | -52
O=C(NCCc1ccccc1)Nc1cccc(Cl)c1 | -14 | -11 | 97* | 26 | -8 | 88*
COc1ccc(Cn2c(=O)oc3ccc(C)cc32)cc1OC | 0 | -4 | 72* | 10 | -6 | 35*
Oc1ccc(Br)cc1-c1cc(-c2ccccc2F)[nH]n1 | 2 | 0 | 63* | 8 | 6 | 58*
O=C(Nc1cc(Sc2nc3ccccc3s2)cc([N+](=O)[O-])c1)c1cccc(F)c1F | 7 | -5 | 94* | 23 | 3 | 71*
CCOC(=O)c1ccc(NCC(O)COc2ccccc2)cc1 (configuration not stated) | -16 | 0 | 0 | 11 | -17 | .
Cn1c(=O)c2c(nc(NCCc3ccccc3)n2Cc2ccc(F)cc2)n(C)c1=O | -42 | -11 | 0 | 7 | -20 | .
Cc1sc2ncnc(N3CCCCC3C)c2c1C (configuration not stated) | -18 | -4 | 60* | 10 | -9 | 54*
CCOC(=O)Cc1nnc2c(Nc3ccc(Cl)cc3)nc3nonc3n12 | 17 | -15 | 94* | 33 | 18 | 87*
O=C(CCCl)N1CCCC2(CCCCC2)C1 | -9 | -11 | 1 | 18 | -18 | .
O=C(NNc1ccccc1[N+](=O)[O-])Nc1ccc(Cl)c(Cl)c1 | 9 | -11 | 102* | 19 | 12 | 84*
Cc1c(NC(=O)c2cccnc2C(=O)O)cccc1C(=O)O | 5 | -9 | -1 | 6 | -8 | .
COc1ccc2cc(CNCCOCCOCCNCc3ccc4cc(OC)ccc4c3)ccc2c1 | . | . | 97* | . | . | -10
O=C1Nc2cc(C(=O)NCCN3CCCCCC3)ccc2S/C1=C\c1ccccc1 | -11 | 2 | 76* | 6 | -14 | -17
O=S(=O)(NC1CCCCC1N1CCN(c2ccc(F)cc2)CC1)c1ccccc1 (configuration not stated) | -13 | 13 | 0 | 10 | -27 | .

Screening data as filed in PubChem BioAssay.
